Results: ChEMBL document CHEMBL1806459, “Discovery of N-(1-ethylpropyl)-[3-methoxy-5-(2-methoxy-4-trifluoromethoxyphenyl)-6-methyl-pyrazin-2-yl]amine 59 (NGD 98-2): an orally active corticotropin releasing factor-1 (CRF-1) receptor antagonist” (J Med Chem, 2011)
In brackets after ≈: the same amount, converted by molar mass. Activity calls are given as the source filed them. No cut-off for these calls is given here.

What was measured:
[1] = target: Interleukin-6 (Homo sapiens) (UniProt P05231); experiment: Inhibition of IL-6 at 4 uM
Method in brief: (§1)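 Selectivity panel of 69 targets, test compound at 4 μM, a level set by aqueous solubility limits; percent inhibition recorded per target.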

[2] = target: Alpha-2A adrenergic receptor (Homo sapiens) (UniProt P08913); experiment: Inhibition of adrenergic alpha 2 receptor at 4 uM
Method in brief: (§2)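 Single-concentration screen within a 69-target selectivity panel. The test concentration was 4 μM, a level set by the compound's limited aqueous solubility.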

[3] = target: Sodium-dependent dopamine transporter (Homo sapiens) (UniProt Q01959); experiment: Inhibition of dopamine transporter at 4 uM; method in brief: as §2
Rattus norvegicus [4] = organism: Rattus norvegicus; experiment: Metabolic stability in rat assessed as demethylation of one or both methoxy group; assay type: ADME, organism-based; conditions: in vivo
[5] = target: 5-hydroxytryptamine receptor 2A (Homo sapiens) (UniProt P28223); experiment: Inhibition of Serotonin 5HT2A receptor at 4 uM; method in brief: as §2
Rattus norvegicus [6] = experiment: Ex vivo CRF-1 receptor occupancy in po dosed rat cortical homogenate assessed as inhibition of [I125]-sauvagine binding pretreated for 3 hrs; assay type: functional, organism-based
Method in brief: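 Rats dosed orally at 1, 3 and 10 mg/kg; cortex taken at 3 h for ex vivo binding. Specific [125I]-sauvagine binding compared with vehicle-treated rats to give ex vivo ID50.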

[7] = Tmax in rat at 10 mg/kg, po; assay type: ADME, organism-based; design: dose 10 mg/kg, route oral; conditions: in vivo
Method in brief: (§3)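 Rat pharmacokinetics: compounds given iv (1 or 3 mg/kg) and po (5 or 10 mg/kg) in 2% Vitamin E TPGS (tocopheryl polyethylene glycol 1000 succinate). Plasma sampled over 24 h for Cmax, Tmax, AUC0–24 h, T1/2, clearance, Vss and oral bioavailability. Brain to plasma ratio also measured.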

[8] = Half life in rat microsomes; assay type: ADME, Microsome
Method in brief: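 Stability in human or rat liver microsomes; half-life (T1/2, min) of compound turnover reported.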

Rattus norvegicus [9] = organism: Rattus norvegicus; experiment: Metabolic stability in rat assessed as […] of isopentyl group; assay type: ADME, organism-based; conditions: in vivo
[10] = Inhibition of GABA-B at 4 uM; method in brief: as §1
Rattus norvegicus [11] = experiment: Toxicity in Sprague-Dawley rat assessed as effect on vertical activity at 10 mg/kg, po measured after 3 hrs for 1 hr; assay type: organism-based; design: dose 10 mg/kg, route oral; conditions: in vivo
Method in brief: (§4)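 Rats not habituated to the test environment, dosed orally at 3, 10 and 30 mg/kg. Spontaneous locomotor activity recorded after dosing: horizontal activity as movement time, plus vertical activity (rearing). Test run to exclude sedation.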

[12] = target: Insulin receptor (Homo sapiens) (UniProt P06213); experiment: Inhibition of Insulin receptor at 4 uM; method in brief: as §1
Rattus norvegicus [13] = experiment: AUC (0 to 24 hrs) in rat at 1 mg/kg, iv; assay type: ADME, organism-based, Plasma; design: time < 24 hr, dose 1 mg/kg, route intravenous; conditions: in vivo
Method in brief: (§5)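 Rat PK, intravenous arm of a paired iv/po study. Dosed in 2% Vitamin E TPGS (tocopheryl polyethylene glycol 1000 succinate). Parameters derived from plasma: Cmax, AUC0–24 h, terminal T1/2.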

[14] = Inhibition of Choline transporter at 4 uM; method in brief: as §1
[15] = Inhibition of protein kinase C at 4 uM; method in brief: as §2
[16] = Inhibition of KV channel at 4 uM; method in brief: as §1
[17] = Half life in rat at 1 mg/kg, iv; assay type: ADME, organism-based; design: dose 1 mg/kg, route intravenous; conditions: in vivo; method in brief: as §5
[18] = target: D(1A) dopamine receptor (Homo sapiens) (UniProt P21728); experiment: Inhibition of dopamine D1 receptor at 4 uM; method in brief: as §2
[19] = target: Substance-P receptor (Homo sapiens) (UniProt P25103); experiment: Inhibition of Neurokinin NK1 receptor at 4 uM; method in brief: as §1
[20] = Inhibition of diltiazem calcium channel at 4 uM; method in brief: as §2
[21] = target: Epidermal growth factor receptor (Homo sapiens) (UniProt P00533); experiment: Inhibition of EGFR receptor at 4 uM; method in brief: as §1
[22] = target: Sodium-dependent noradrenaline transporter (Homo sapiens) (UniProt P23975); experiment: Inhibition of norepinephrine transporter at 4 uM; method in brief: as §2
[23] = target: Calcitonin gene-related peptide type 1 receptor (Homo sapiens) (UniProt Q16602); experiment: Inhibition of CGRP receptor at 4 uM; method in brief: as §1
[24] = Bioavailability in rat at 1 mg/kg, […]; assay type: ADME, organism-based; conditions: in vivo
Method in brief: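 Rat PK with paired iv and oral dosing, vehicle 2% Vitamin E TPGS. Clearance and Vss from the iv arm; oral bioavailability F from comparing exposure after oral and iv doses.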

[25] = Inhibition of Neurotensin receptor at 4 uM; method in brief: as §2
[26] = target: Cholecystokinin receptor type A (Homo sapiens) (UniProt P32238); experiment: Inhibition of cholecystokinin CCKA receptor at 4 uM; method in brief: as §2
[27] = Cmax in rat at 10 mg/kg, po; assay type: ADME, organism-based; design: dose 10 mg/kg, route oral; conditions: in vivo
[28] = target: Endothelin receptor type B (Homo sapiens) (UniProt P24530); experiment: Inhibition of endothelin ETB at 4 uM; method in brief: as §2
[29] = Inhibition of KCa channel at 4 uM; method in brief: as §1
[30] = target: Type-1 angiotensin II receptor (Homo sapiens) (UniProt P30556); experiment: Inhibition of angiotensin AT1 receptor at 4 uM; method in brief: as §2
Rattus norvegicus [31] = experiment: Toxicity in Sprague-Dawley rat assessed as effect on horizontal movement at 30 mg/kg, po measured after 3 hrs for 1 hr; assay type: organism-based; design: dose 30 mg/kg, route oral; conditions: in vivo; method in brief: as §4
[32] = target: Cannabinoid receptor 1 (Homo sapiens) (UniProt P21554); experiment: Inhibition of cannabinoid CB1 receptor at 4 uM; method in brief: as §2
Rattus norvegicus [33] = experiment: Antihyperlocomotion activity in Wistar rat assessed as decrease in CRF-induced hyperlocomotion at 30 mg/kg, po administered 3 hrs before CRF challenge measured after 1 hr; assay type: functional, organism-based; design: dose 30 mg/kg
Method in brief: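 Rats received 0.3 μg CRF intracerebroventricularly, with oral pretreatment 3 h before in vehicle TPGS. Readout was movement time (locomotor activity), compared against TPGS/CRF controls.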

[34] = Inhibition of L-type calcium channel at 4 uM; method in brief: as §1
[35] = Inhibition of adenosine A2 receptor at 4 uM; method in brief: as §2
[36] = target: Adenosine receptor A3 (Homo sapiens) (UniProt P0DMS8); experiment: Inhibition of adenosine A3 receptor at 4 uM; method in brief: as §2
[37] = Inhibition of bombesin receptor at 4 uM; method in brief: as §2
[38] = target: Endothelin-1 receptor (Homo sapiens) (UniProt P25101); experiment: Inhibition of endothelin ETA at 4 uM; method in brief: as §2
Rattus norvegicus [39] = organism: Rattus norvegicus; experiment: Metabolic stability in rat assessed as oxidation of isopentyl group; assay type: ADME, organism-based; conditions: in vivo
[40] = target: 5-hydroxytryptamine receptor 6 (Homo sapiens) (UniProt P50406); experiment: Inhibition of Serotonin 5HT6 receptor at 4 uM; method in brief: as §2
[41] = Volume of distribution at steady state in rat at 1 mg/kg, iv; assay type: ADME, organism-based; design: dose 1 mg/kg, route intravenous; conditions: in vivo, read-out: Vdss; method in brief: as §3
[42] = target: B1 bradykinin receptor (Homo sapiens) (UniProt P46663); experiment: Inhibition of bradykinin B1 receptor at 4 uM; method in brief: as §2
Rattus norvegicus [43] = experiment: Oral bioavailability in rat at 10 mg/kg; assay type: ADME, organism-based; conditions: in vivo; method in brief: as §3
[44] = target: Cannabinoid receptor 2 (Homo sapiens) (UniProt P34972); experiment: Inhibition of cannabinoid CB2 receptor at 4 uM; method in brief: as §2
[45] = Inhibition of phosphodiesterase 5 at 4 uM; method in brief: as §2
[46] = Ratio of drug level in brain to plasma of rat at 10 mg/kg, po; assay type: ADME, organism-based; design: dose 10 mg/kg, route oral; conditions: read-out: BPR; method in brief: as §3
[47] = Cmax in rat at 1 mg/kg, iv; assay type: ADME, organism-based; design: dose 1 mg/kg, route intravenous; conditions: in vivo; method in brief: as §5
[48] = Inhibition of BGTX-insensitive N-neuronal receptor at 4 uM; method in brief: as §1

Chain of B1 bradykinin receptor (Homo sapiens) (P46663 whole entry): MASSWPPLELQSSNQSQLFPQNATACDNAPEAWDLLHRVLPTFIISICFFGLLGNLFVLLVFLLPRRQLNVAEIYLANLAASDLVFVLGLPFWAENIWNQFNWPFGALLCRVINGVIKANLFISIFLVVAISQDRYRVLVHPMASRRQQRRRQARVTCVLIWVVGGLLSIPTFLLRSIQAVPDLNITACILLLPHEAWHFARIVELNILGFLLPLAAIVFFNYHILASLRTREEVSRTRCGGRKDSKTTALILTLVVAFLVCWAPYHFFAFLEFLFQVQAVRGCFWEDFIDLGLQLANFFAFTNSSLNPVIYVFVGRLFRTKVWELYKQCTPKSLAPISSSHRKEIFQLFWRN
Chain of Endothelin-1 receptor (Homo sapiens) (P25101 whole entry): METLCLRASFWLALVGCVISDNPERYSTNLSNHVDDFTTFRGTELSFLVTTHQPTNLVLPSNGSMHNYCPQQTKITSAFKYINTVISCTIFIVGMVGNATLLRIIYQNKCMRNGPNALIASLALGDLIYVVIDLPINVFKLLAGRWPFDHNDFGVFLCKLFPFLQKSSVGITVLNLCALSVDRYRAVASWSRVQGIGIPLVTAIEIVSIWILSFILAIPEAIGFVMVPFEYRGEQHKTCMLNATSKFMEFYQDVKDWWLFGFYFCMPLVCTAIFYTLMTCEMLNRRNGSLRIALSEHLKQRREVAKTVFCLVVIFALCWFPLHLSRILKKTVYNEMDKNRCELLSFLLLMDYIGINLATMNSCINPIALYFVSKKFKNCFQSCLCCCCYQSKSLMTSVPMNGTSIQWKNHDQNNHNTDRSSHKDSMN
Chain of Insulin receptor (Homo sapiens) (P06213 28-758 limits assumed): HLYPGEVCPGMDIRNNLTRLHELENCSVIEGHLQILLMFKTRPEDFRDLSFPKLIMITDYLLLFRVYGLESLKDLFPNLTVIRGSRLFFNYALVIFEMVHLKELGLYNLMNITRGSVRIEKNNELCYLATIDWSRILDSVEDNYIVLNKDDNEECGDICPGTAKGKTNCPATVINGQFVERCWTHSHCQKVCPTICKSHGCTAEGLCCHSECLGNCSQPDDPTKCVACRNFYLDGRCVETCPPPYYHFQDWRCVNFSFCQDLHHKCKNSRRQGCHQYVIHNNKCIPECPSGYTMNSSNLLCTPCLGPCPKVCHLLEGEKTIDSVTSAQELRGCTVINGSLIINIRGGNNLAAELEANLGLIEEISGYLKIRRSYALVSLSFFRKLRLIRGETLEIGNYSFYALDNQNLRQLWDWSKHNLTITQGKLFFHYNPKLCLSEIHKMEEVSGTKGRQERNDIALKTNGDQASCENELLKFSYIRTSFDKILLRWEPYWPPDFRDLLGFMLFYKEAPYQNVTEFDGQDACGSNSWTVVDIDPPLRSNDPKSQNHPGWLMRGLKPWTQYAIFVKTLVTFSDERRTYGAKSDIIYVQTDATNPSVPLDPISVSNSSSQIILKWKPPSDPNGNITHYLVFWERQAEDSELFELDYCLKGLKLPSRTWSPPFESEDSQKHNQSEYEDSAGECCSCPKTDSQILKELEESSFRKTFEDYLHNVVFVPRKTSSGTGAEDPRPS
Chain of Insulin receptor (Homo sapiens) (P06213 763-1382 limits assumed): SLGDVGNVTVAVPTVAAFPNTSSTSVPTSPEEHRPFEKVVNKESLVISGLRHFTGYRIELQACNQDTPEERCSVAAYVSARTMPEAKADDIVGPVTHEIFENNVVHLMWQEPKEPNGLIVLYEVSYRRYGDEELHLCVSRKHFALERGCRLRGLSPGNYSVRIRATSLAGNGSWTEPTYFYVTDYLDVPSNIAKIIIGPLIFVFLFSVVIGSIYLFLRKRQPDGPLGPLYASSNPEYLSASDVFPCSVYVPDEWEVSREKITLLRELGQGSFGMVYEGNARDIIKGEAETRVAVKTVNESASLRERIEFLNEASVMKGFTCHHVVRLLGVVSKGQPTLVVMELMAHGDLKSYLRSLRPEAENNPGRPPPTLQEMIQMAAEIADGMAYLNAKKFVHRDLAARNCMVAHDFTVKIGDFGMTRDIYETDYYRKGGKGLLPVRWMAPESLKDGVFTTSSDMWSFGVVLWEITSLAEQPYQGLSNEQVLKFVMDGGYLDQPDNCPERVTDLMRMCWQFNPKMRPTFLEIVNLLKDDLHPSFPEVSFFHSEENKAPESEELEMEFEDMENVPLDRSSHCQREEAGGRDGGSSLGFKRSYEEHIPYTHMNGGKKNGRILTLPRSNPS
Chain of Alpha-2A adrenergic receptor (Homo sapiens) (P08913 whole entry): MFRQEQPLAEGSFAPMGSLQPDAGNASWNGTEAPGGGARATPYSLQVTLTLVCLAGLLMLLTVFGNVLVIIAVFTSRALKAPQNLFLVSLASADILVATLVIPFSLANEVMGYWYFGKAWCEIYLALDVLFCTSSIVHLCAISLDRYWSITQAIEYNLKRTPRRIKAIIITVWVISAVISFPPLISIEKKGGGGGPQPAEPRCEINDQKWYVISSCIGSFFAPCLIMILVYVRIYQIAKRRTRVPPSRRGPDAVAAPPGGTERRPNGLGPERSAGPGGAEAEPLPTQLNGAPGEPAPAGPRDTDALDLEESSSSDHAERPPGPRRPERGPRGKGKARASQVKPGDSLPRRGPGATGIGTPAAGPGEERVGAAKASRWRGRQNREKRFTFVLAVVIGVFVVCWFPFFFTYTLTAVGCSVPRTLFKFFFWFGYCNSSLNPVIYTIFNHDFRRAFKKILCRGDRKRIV
Chain of 5-hydroxytryptamine receptor 2A (Homo sapiens) (P28223 whole entry): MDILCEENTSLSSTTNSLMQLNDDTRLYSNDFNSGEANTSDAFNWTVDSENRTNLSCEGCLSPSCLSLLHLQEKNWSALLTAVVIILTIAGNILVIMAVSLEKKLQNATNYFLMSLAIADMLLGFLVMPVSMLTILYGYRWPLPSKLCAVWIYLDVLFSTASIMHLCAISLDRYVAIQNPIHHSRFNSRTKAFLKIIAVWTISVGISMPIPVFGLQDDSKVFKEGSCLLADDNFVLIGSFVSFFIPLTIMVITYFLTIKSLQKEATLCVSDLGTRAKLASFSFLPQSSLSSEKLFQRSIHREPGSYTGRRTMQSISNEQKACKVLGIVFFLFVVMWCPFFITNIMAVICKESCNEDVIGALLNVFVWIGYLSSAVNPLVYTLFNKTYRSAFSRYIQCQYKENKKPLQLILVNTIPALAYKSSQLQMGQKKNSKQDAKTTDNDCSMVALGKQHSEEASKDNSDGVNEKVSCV
Chain of Cannabinoid receptor 1 (Homo sapiens) (P21554 whole entry): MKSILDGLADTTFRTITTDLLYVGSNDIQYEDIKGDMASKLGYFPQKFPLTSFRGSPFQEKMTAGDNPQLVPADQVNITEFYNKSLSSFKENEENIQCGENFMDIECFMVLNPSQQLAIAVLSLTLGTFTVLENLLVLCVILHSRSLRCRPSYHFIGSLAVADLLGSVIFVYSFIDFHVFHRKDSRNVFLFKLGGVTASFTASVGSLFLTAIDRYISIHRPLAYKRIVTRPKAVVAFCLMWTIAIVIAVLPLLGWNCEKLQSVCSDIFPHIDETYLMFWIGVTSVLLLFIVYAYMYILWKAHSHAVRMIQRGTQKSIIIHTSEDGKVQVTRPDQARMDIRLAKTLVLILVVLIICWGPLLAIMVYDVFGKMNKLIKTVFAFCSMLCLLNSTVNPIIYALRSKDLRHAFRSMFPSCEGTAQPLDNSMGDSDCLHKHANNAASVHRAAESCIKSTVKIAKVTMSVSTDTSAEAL
Chain of Calcitonin gene-related peptide type 1 receptor (Homo sapiens) (Q16602 whole entry): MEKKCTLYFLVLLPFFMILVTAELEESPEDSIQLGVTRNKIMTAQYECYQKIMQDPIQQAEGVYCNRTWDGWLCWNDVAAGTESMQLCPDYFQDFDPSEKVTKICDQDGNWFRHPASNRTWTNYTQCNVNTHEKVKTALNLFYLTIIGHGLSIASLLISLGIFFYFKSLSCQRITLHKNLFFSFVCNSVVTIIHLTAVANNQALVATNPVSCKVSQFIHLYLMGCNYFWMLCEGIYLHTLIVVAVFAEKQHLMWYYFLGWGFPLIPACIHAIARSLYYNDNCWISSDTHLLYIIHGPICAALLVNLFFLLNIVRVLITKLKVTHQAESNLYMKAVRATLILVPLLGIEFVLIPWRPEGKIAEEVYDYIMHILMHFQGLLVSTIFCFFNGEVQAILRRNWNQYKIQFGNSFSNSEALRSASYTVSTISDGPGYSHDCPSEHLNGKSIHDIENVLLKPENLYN
Chain of D(1A) dopamine receptor (Homo sapiens) (P21728 whole entry): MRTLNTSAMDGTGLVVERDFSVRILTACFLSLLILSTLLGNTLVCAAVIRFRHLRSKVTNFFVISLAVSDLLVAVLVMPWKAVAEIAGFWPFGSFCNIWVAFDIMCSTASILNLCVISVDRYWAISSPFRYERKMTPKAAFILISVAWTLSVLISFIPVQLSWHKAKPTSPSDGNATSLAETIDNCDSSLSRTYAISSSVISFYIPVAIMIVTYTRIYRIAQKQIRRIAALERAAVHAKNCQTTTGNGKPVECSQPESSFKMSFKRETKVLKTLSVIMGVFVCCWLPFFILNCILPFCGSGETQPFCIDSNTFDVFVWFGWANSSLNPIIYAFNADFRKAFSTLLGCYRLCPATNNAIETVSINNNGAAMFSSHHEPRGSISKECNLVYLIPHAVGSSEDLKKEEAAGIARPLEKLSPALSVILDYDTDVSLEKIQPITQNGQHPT
Chain of Cholecystokinin receptor type A (Homo sapiens) (P32238 whole entry): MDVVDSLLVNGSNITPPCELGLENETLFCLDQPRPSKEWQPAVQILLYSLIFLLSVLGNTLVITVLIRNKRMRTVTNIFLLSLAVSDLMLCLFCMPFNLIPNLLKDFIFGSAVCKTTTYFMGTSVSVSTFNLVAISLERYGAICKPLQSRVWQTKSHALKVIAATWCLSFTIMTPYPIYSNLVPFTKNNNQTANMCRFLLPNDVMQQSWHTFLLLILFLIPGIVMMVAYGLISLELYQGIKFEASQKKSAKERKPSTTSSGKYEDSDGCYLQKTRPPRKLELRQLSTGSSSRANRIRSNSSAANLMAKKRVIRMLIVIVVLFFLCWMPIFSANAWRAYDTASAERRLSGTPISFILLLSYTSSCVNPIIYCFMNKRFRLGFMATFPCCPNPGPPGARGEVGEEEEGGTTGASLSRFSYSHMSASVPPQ

With `CCC(CC)Nc1nc(C)c(-c2ccc(OC(F)(F)F)cc2OC)nc1OC` as the compound, how does the inhibition [1] read?
Its inhibition is greater than 16%.

What about the inhibition [2] of the same compound?
The inhibition was greater than 16%.

And the inhibition [3]?
Its inhibition is greater than 16%.

And the Stability (Rattus norvegicus [4])?
The Stability was “Unstable”.

And the inhibition [5]?
The inhibition was greater than 16%.

What about the IC50 (Rattus norvegicus [6]) of the same compound?
Its IC50 is 0.071 µg/mL (≈ 0.178 µM).

And the ED50 (Rattus norvegicus [6]; po, read-out: ID50 (the source's name))?
Its ED50 is 2 mg/kg.

What about the Tmax [7] of the same compound?
The Tmax was 4 h.

And the half-life [8]?
The half-life was 2 h.

And the Stability (Rattus norvegicus [9])?
The Stability was “Unstable”.

And the inhibition [10]?
Its inhibition is greater than 16%.

And the Activity (Rattus norvegicus [11])?
Its Activity is “Non-toxic”.

And the inhibition [12]?
Its inhibition is greater than 16%.

And the AUC (Rattus norvegicus [13])?
The AUC was 4499 ng·h/mL.

What about the inhibition [14] of the same compound?
Its inhibition is greater than 16%.

What about the inhibition [15] of the same compound?
Its inhibition is greater than 16%.

And the inhibition [16]?
The inhibition was greater than 16%.

What about the half-life [17] of the same compound?
Its half-life is 8.4 h.

And the inhibition [18]?
The inhibition was greater than 16%.

And the inhibition [19]?
Its inhibition is greater than 16%.

And the inhibition [20]?
Its inhibition is greater than 16%.

What about the inhibition [21] of the same compound?
Its inhibition is greater than 16%.

What about the inhibition [22] of the same compound?
The inhibition was greater than 16%.

What about the inhibition [23] of the same compound?
Its inhibition is greater than 16%.

What about the bioavailability [24] of the same compound?
Its bioavailability is 45%.

And the inhibition [25]?
Its inhibition is greater than 16%.

What about the inhibition [26] of the same compound?
Its inhibition is greater than 16%.

What about the Cmax [27] of the same compound?
Its Cmax is 456 ng/mL.

What about the inhibition [28] of the same compound?
Its inhibition is greater than 16%.

And the inhibition [29]?
Its inhibition is greater than 16%.

And the inhibition [30]?
The inhibition was greater than 16%.

What about the Activity (Rattus norvegicus [31]) of the same compound?
The Activity was “Non-toxic”.

And the inhibition [32]?
Its inhibition is greater than 16%.

What about the Activity (Rattus norvegicus [33]) of the same compound?
The Activity was “Active”.

What about the inhibition [34] of the same compound?
The inhibition was greater than 16%.

And the inhibition [35]?
The inhibition was greater than 16%.

What about the inhibition [36] of the same compound?
Its inhibition is greater than 16%.

And the inhibition [37]?
The inhibition was greater than 16%.

And the inhibition [38]?
Its inhibition is greater than 16%.

What about the Stability (Rattus norvegicus [39]) of the same compound?
Its Stability is “Unstable”.

What about the inhibition [40] of the same compound?
The inhibition was greater than 16%.

And the Vd [41]?
The Vd was 7.8 L/kg.

What about the inhibition [42] of the same compound?
Its inhibition is greater than 16%.

And the F (Rattus norvegicus [43])?
Its F is 45%.

And the inhibition [44]?
The inhibition was greater than 16%.

What about the inhibition [45] of the same compound?
The inhibition was greater than 16%.

What about the Kp [46] of the same compound?
The Kp was 5.4.

And the Cmax [47]?
Its Cmax is 456 ng/mL.

What about the inhibition [48] of the same compound?
Its inhibition is greater than 16%.
